Data as given in ChEMBL document CHEMBL1141901, “1-Aryl-4,6-diamino-1,2-dihydrotriazine as antimalarial agent: a new synthetic route” (Bioorg Med Chem Lett, 2005).
pIC50: −log10 of the molar value.

Columns and labels:
[1] = Inhibitory concentration against Plasmodium falciparum
[2] = Inhibitory concentration against cycloguanil sensitive Plasmodium falciparum FJB-D9; format: functional
Procedure, shortened: (§1)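 P. falciparum field isolates (collected from patients, 1990) grown in RPMI 1640 lacking p-aminobenzoic acid and folic acid, with 25 mM HEPES, bicarbonate and 10% human AB+ serum. Compounds tested over 0.0005–100 range, 30 h at 37 °C in candle jar. Schizonts (≥8 nuclei) per 200 asexual parasites counted microscopically in duplicate wells. Inhibition as (1 − Nt/Nc)×100. IC50/IC90 taken from these values.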

Plasmodium falciparum [3] = experiment: Inhibitory concentration sensitive Plasmodium falciparum FJB-D9; format: functional
Procedure, shortened: as §1

Plasmodium falciparum [4] = experiment: Inhibitory concentration against Plasmodium falciparum

NC1=NC(c2ccccc2)N(c2ccccn2)C(N)=N1 (stereo unspecified)
pIC50 [1]: 4.28
pIC50 [2]: 4.09

NC1=NC(c2ccccc2)N(c2ccc(F)c(Cl)c2)C(N)=N1 (stereo unspecified)
pIC50 [1]: 4.09
pIC50 [2]: 4.06

Cc1ccc(N2CN=C(N)N=C2N)cc1
pIC50 [1]: 3.30
pIC50 [2]: 3.23

NC1=NCN(c2ccccn2)C(N)=N1
pIC50 [1]: 3.20
pIC50 [2]: 3.21

NC1=NCN(c2ccc(F)c(Cl)c2)C(N)=N1
pIC50 [1]: 4.83
IC90 (Plasmodium falciparum [3]): 47.6 µM
IC90 (Plasmodium falciparum [4]): 49.5 µM
pIC50 [2]: 4.76

CCc1nc(N)nc(N)c1-c1ccc(Cl)cc1 [PYRIMETHAMINE]
pIC50 [1]: 8.30
IC90 (Plasmodium falciparum [3]): 0.006 µM
IC90 (Plasmodium falciparum [4]): 0.028 µM
pIC50 [2]: 8.80
